7 compounds from ChEMBL document CHEMBL1123790, “Stereospecificity of the chloride ion channel: the action of chiral clofibric acid analogues” (J Med Chem, 1987) can be followed below.

The species named for test [1] is Rattus norvegicus. Nature of the test: Concentration required to block 50% chloride conductance in rat extensor digitorum longus(EDL) muscle fibers. It counts as functional, organism-based. The method in brief:
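Male Wistar rats (180–220 g); EDL muscles in bath at 30 ± 1 °C, perfused with Ringer's (normal or Cl⁻-free methyl sulfate) containing compound, pH 7.3–7.4, from 10^-3 g/mL stocks in 1% NaHCO3. Intracellular microelectrode cable analysis; GCl = mean Gm − mean GK. Three or more concentrations (5–230 μM); curves fit to single-site binding by nonlinear least squares, IC50 ± SD.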

The species named for test [2] is Rattus norvegicus. Nature of the test: Number of fibres over number of preparation sampled was determined at a concentration of 92 uM. The test is classed as functional.
The species named for test [3] is Rattus norvegicus. Nature of the test: Latency in rat extensor digitorum longus(EDL) muscle fibers was determined at a concentration of 92 uM. It counts as functional. Summed up: (§1)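 EDL fibres from male Wistar rats (180–220 g), in Ringer's at 30 ± 1 °C, pH 7.3–7.4, drug diluted from bicarbonate stock. Two intracellular microelectrodes within 100 μm; fibre held at -80 mV by holding current, then square-wave constant-current depolarizing pulses. Read-outs: resting potential, latency to action potential, threshold current (long pulse), maximal spike number; mean ± SEM, fibres/preparations counted; Student's t test.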

The species entered for test [4] is Rattus norvegicus. Nature of the test: Resting membrane potential in rat extensor digitorum longus(EDL) muscle fibers was determined at a concentration of 92 uM. The test is classed as functional. Summed up: as §1
The species named for test [5] is Rattus norvegicus. Nature of the test: Maximum number of spikes elicited by strong depolarizing pulses in rat extensor digitorum longus muscle fibers was determined at a concentration of 92 uM. It counts as functional. Summed up:
as §1

Test [6] is filed under the species Rattus norvegicus. Description: Minimal current intensity for a long pulse for a single action potential in rat extensor digitorum longus(EDL) muscle fibers was determined at a concentration of 92 uM. It counts as functional. The method in brief:
(§2)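 Male Wistar rat (180–220 g) EDL muscles in Ringer's bath at 30 ± 1 °C, pH 7.3–7.4. Two intracellular microelectrodes (current electrode within 100 μm of voltage electrode). Square-wave constant-current pulses applied after holding at -80 mV. Latency = maximum delay to action potential onset; threshold = minimal long-pulse current for one spike; spikes = maximum with strong depolarization. Mean ± SEM; Student's t test.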

The species entered for test [7] is Rattus norvegicus. Description: Number of fibres over number of preparation sampled was determined at a concentration of. It counts as functional.
For test [8], the species on record is Rattus norvegicus. Description: Latency in rat extensor digitorum longus(EDL) muscle fibers was determined at a concentration of 20 uM. It counts as functional. The method in brief:
as §2

For test [9], the species on record is Rattus norvegicus. Description: Resting membrane potential determined in rat extensor digitorum longus(EDL) muscle fibers at a concentration of 20 uM. It counts as functional. Summed up:
as §2

Test [10] is filed under the species Rattus norvegicus. Nature of the test: Maximum number of spikes elicited by strong depolarizing pulses in rat extensor digitorum longus muscle fibers was determined at a concentration of 20 uM. It counts as functional. Summed up:
as §2

Test [11] is filed under the species Rattus norvegicus. Nature of the test: Minimal current intensity for a long pulse for a single action potential in rat extensor digitorum longus muscle fibers was determined at a concentration of 20 uM. It counts as functional. The method in brief: as §2
The species entered for test [12] is Rattus norvegicus. Nature of the test: Latency was determined in rat extensor digitorum longus(EDL) muscle fibers at a concentration of 92 uM. The test is classed as functional. Summed up:
as §2

Test [13] is filed under the species Rattus norvegicus. Description: Resting membrane potential determined in rat extensor digitorum longus(EDL) muscle fibers at a concentration of 92 uM. The test is classed as functional. The method in brief: as §2
For test [14], the species on record is Rattus norvegicus. Nature of the test: Maximum number of spikes elicited by strong depolarizing pulses in rat extensor digitorum longus(EDL) muscle fibers was determined at a concentration of 92 uM. It counts as functional. The method in brief: as §2
For test [15], the species on record is Rattus norvegicus. Description: Number of fibres over number of preparation sampled was determined at a concentration of 20 uM. It counts as functional. The method in brief: as §1
The species entered for test [16] is Rattus norvegicus. Description: Maximum number of spikes elicited by strong depolarizing pulses in rat extensor digitorum longus(EDL) muscle fibers was determined at a concentration of 20 uM. It counts as functional. Summed up: as §1
For test [17], the species on record is Rattus norvegicus. Nature of the test: Minimal current intensity for a long pulse for a single action potential in rat extensor digitorum longus(EDL) muscle fibers was determined at a concentration of 20 uM. It counts as functional. Summed up:
as §1

The species named for test [18] is Rattus norvegicus. Nature of the test: Number of fibres over number of preparation sampled was determined at a concentration of 230 uM. The test is classed as functional.
The species entered for test [19] is Rattus norvegicus. Nature of the test: Latency in rat extensor digitorum longus(EDL) muscle fibers was determined at a concentration of 230 uM. It counts as functional. The method in brief:
as §2

Test [20] is filed under the species Rattus norvegicus. Description: Resting membrane potential in rat extensor digitorum longus(EDL) muscle fibers was determined at a concentration of 230 uM. The test is classed as functional. Summed up: as §1
The species named for test [21] is Rattus norvegicus. Nature of the test: Maximum number of spikes elicited by strong depolarizing pulses in rat extensor digitorum longus(EDL) muscle fibers was determined at a concentration of 230 uM. The test is classed as functional. Summed up:
as §2

Test [22] is filed under the species Rattus norvegicus. Description: Minimal current intensity for a long pulse for a single action potential in rat extensor digitorum longus(EDL) muscle fibers was determined at a concentration of 230 uM. It counts as functional. Summed up: as §2
Test [23] has as its system Rattus norvegicus. Nature of the test: Concentration to block chloride membrane conductance (G Cl) in rat extensor digitorum longus (EDL) muscle fibers (in vivo and in vitro). It counts as functional, organism-based. Summed up:
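Male Wistar rats 180–220 g; EDL muscles in bath at 30 ± 1 °C, perfused with Ringer's (normal or Cl⁻-free methyl sulfate), pH 7.3–7.4; compounds from 10^-3 g/mL stock in 1% NaHCO3, tested 5–230 μM. Intracellular microelectrode cable analysis; GCl = mean Gm minus mean GK; ≥3 concentrations; single-site binding fit by nonlinear least squares gives IC50 ± SD.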

The species named for test [24] is Rattus norvegicus. Nature of the test: Resting membrane potential determined in rat extensor digitorum longus(EDL) muscle fibers at a concentration of 230 uM. The test is classed as functional. Summed up:
as §2

Molecules are shown by their SMILES. Bounds are passed on as bounds.

As to `CCC(Oc1ccc(Cl)cc1)C(=O)O` (racemic), the midpoint of inhibition in the test listed under Rattus norvegicus [1], the IC50, lay at 44 µM. This compound also had a Fibers/preparations in the test filed under Rattus norvegicus [2] of 12. The Latency in the test listed under Rattus norvegicus [3] is less than 18.3 ms. The Resting potential in the test listed under Rattus norvegicus [4] was < 65 -mV. The No. of spikes in the test filed under Rattus norvegicus [5] is listed as less than 15.6. Also, the Threshold current in the test listed under Rattus norvegicus [6] came to 67.3 nA.

For the compound `C[C@H](Oc1ccc(Cl)cc1)C(=O)O`, the 50% inhibitory concentration (IC50) (in general, the concentration at which inhibition is half-maximal) in the test filed under Rattus norvegicus [1] turned out to be 12 µM. In the test filed under Rattus norvegicus [7], this compound had a Fibers/preparations of 15. Also, the Latency in the test listed under Rattus norvegicus [8] is given as less than 45.5 ms. Besides, the Resting potential in the test filed under Rattus norvegicus [9] was 70 -mV. The compound further yielded a No. of spikes in the test listed under Rattus norvegicus [10] of less than 18. In the test listed under Rattus norvegicus [11], this compound registered a Threshold current of less than 65 nA.

`CC(Oc1ccc(Cl)cc1)C(=O)O` (racemic) registered a concentration for half-maximal inhibition (IC50) in the test filed under Rattus norvegicus [1] of 81 µM. The compound further came in with a Fibers/preparations in the test filed under Rattus norvegicus [2] of 18. The Latency in the test filed under Rattus norvegicus [12] stood at 24.3 ms. Moreover, the Resting potential in the test listed under Rattus norvegicus [13] was 74 -mV. Also, in the test filed under Rattus norvegicus [14], the No. of spikes is recorded as 12.5. In the test filed under Rattus norvegicus [6], this compound had a Threshold current of 79.1 nA.

`CC[C@H](Oc1ccc(Cl)cc1)C(=O)O` registered an IC50 in the test filed under Rattus norvegicus [1] of 10.3 µM. For the same compound, the Fibers/preparations in the test filed under Rattus norvegicus [15] was determined as 8. Besides, in the test filed under Rattus norvegicus [8], the Latency is less than 30.2 ms. The Resting potential in the test listed under Rattus norvegicus [9] is 68 -mV. The No. of spikes in the test filed under Rattus norvegicus [16] is reported as less than 15. In the test filed under Rattus norvegicus [17], this compound gave a Threshold current of 65 nA.

In the test listed under Rattus norvegicus [18], `CC[C@@H](Oc1ccc(Cl)cc1)C(=O)O` registered a Fibers/preparations of 13. The same compound registered a Latency in the test listed under Rattus norvegicus [19] of 5.2 ms. Also, the Resting potential in the test listed under Rattus norvegicus [20] is 70 -mV. This compound gave a No. of spikes in the test filed under Rattus norvegicus [21] of 6.5. The same compound yielded a Threshold current in the test listed under Rattus norvegicus [22] of 121 nA.

The compound `CC(C)(Oc1ccc(Cl)cc1)C(=O)O` [CLOFIBRIC ACID] registered an IC50 in the test with Rattus norvegicus [23] of 205 µM.

Regarding `C[C@@H](Oc1ccc(Cl)cc1)C(=O)O`, the Fibers/preparations in the test listed under Rattus norvegicus [18] stood at 8. Besides, in the test listed under Rattus norvegicus [19], the Latency is recorded as 6.2 ms. Moreover, the Resting potential in the test listed under Rattus norvegicus [24] was 73 -mV. The compound also gave a No. of spikes in the test listed under Rattus norvegicus [21] of 6.5. This compound also showed a Threshold current in the test listed under Rattus norvegicus [22] of 90 nA.
